In PubChem BioAssay AID1515 (The Scripps Research Institute Molecular Screening Center, 2009):
Among all 220,000 compounds or so, about 440 (0.2%) were called active. The sample holds actives, similar compounds and a random draw of the others, so the mix is not that of the screen. Values without a mark were called inactive.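 Rule for the calls: active = inhibition above the campaign mean of all tested compounds plus 3 SD (cut at about 14% in these data); inactive = the rest.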

What follows are compounds tested against Serine hydrolase RBBP9 (Homo sapiens) (UniProt O75884) (assay: human RBBP9 inhibitors, primary screen, biochemical, fluorescence polarization, FP-Rh probe, HTS (AID 1515;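 note: plate controls were DMSO wells with RBBP9 for no effect and wells lacking RBBP9 protein for full effect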)). Conditions: recombinant RBBP9, FP-Rh probe fluorescence polarization; at 7.94 µM; hits give high values.
Sequence of Serine hydrolase RBBP9 (Homo sapiens) (O75884 whole entry, looked up): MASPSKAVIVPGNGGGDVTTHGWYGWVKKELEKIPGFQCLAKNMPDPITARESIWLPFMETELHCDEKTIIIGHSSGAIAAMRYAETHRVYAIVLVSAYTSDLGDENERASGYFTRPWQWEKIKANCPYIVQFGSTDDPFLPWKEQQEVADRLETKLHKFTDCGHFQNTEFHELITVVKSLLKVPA
Summary of the method: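 System: RBBP9 protein / Buffer or medium: Tris/NaCl buffer pH 8.0 with 0.1% Pluronic / Probe or stimulus: Serine-hydrolase probe FP-Rh, 375 nM pre-mixing / Dosing: 7.94 µM single dose, 0.794% DMSO / Times: enzyme-compound preincubation 30 min, then probe labeling 45 min, 25 °C / Technique: fluorescence polarization (mP), excitation 525 nm, emission 598 nm / Replication: singlicate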

Row | SMILES | inhibition
1 | CN1CCNC(=O)C1CC(=O)N1CC=C(c2ccc(F)cc2)CC1 (centres undefined) | 1.72%
2 | O=c1[nH][nH]c(=O)c2cc(N3CCCC3)ccc12 | 0.44%
3 | Cc1ccnc(N2C(=O)c3ccccc3C2Nc2ccc3c(c2)OCCO3)c1 (centres undefined) | 5.23%
4 | CCN1C(=O)/C(=C\N2CCOCC2)SC1=S | -5.07%
5 | Cc1cc(F)ccc1S(=O)(=O)N1CCCOC1CNC(=O)C(=O)NCCC1=CCCCC1 (centres undefined) | 44.9% (active)
6 | O=C(O)Cc1sc(-c2ccc(C(=O)O)cc2)nc1-c1ccccc1 | -2.34%
7 | Cc1ccnc(SCC(N)=O)n1 | -18.6%
8 | COc1ccc(N2C(=O)C3CCCN3C2c2cccc(OC)c2)cc1 (centres undefined) | -6.79%
9 | Cc1ccc(-c2cc(C(=O)NCC3CCCO3)c3ccccc3n2)o1 (centres undefined) | -0.54%
10 | C=CCn1c(COc2ccccc2F)nnc1SCC(=O)N1CC(=O)Nc2ccccc21 | -3.31%
11 | CCC(=O)N1CCCc2ccccc21 | 16.1% (active)
12 | COc1ccc(C2NC(=S)NC3=C2CCc2ccccc23)cc1OC (centres undefined) | -1.09%
13 | COC(=O)COc1ccc(C2NC(=O)NC(C)=C2C(=O)NCc2ccccc2)cc1OC (centres undefined) | -2.89%
14 | COc1cccc(N(Cc2nnc3n2CCCCC3)C(=O)Nc2ccccc2F)c1 | -3.77%
15 | O=C(c1c(Cl)cccc1Cl)N1CCN(c2cccc3[nH]ccc23)CC1 | -7.2%
16 | Cc1nnc(SC(C(=O)Nc2cc(Cl)cc(Cl)c2)c2ccccc2)[nH]c1=O (centres undefined) | -10.7%
17 | COc1ccc(-c2noc(CN(C)S(=O)(=O)c3ccc(C)cc3)n2)cc1 | -9.12%
18 | Cc1ccc(S(=O)(=O)N(C)C)cc1NC(=O)c1n[nH]c(=O)c2ccccc12 | 1.59%
19 | CSCCC(NC(=O)c1ccco1)C(=O)OCC(=O)Nc1ncc(Cl)c(C)c1Cl (centres undefined) | -5.55%
20 | CC(C)(C)C1CCC(OC(=O)CCC(=O)Nc2ccccc2)CC1 (centres undefined) | -0.76%

Row | SMILES | inhibition
21 | CCN1CCc2nc(NC(=O)c3cc(F)c(F)cc3Cl)sc2C1 | -0.19%
22 | O=C(COc1ccc(Cl)cc1)N1CCN(c2cccc(C(F)(F)F)c2)CC1 | -0.45%
23 | Cc1c(CCO)sc[n+]1CC(=O)OC12CC3CC(CC(C3)C1)C2 | 6.14%
24 | Oc1ccc(N=Cc2sc3ccccc3c2Cl)cc1 | 15.9% (active)
25 | COC(=O)c1ccccc1NC(=O)Cc1ccccc1OC | 6.78%
26 | CCOC(=O)c1ccc(N=C2SC(C(=O)NC)CC(=O)N2CCc2ccccc2)cc1 (centres undefined) | -5.9%
27 | CC1CCC(NS(=O)(=O)c2ccc3c(c2)n(C)c(=O)c(=O)n3C)CC1 (centres undefined) | -2.22%
28 | CCCc1nc(SCC(=O)Nc2ccc(S(=O)(=O)N(C)C)cc2)c2ccccc2n1 | -8.27%
29 | COc1ccc(N2C(=O)C3CCCN3C2c2cc(OC)c(OC)cc2OC)cc1 (centres undefined) | 14.8% (active)
30 | O=C(Nc1nc(-c2cccnc2)cs1)c1ccccc1F | -5.59%
31 | CC(C)(C)C1CCC(C(=O)Nc2cccnc2)CC1 (centres undefined) | -3.33%
32 | CCC(=O)Nc1ccc(C(=O)Nc2cccc(OC)c2)cc1 | -4.79%
33 | O=C(CCCC(=O)N(CC(=O)NC1CCCC1)Cc1ccccc1Cl)Nc1ccccn1 | 16.9% (active)
34 | CCN(CC)C(=O)N1CCN(C(=O)c2ccc(C)cn2)CC1 | 18.9% (active)
35 | CCOc1ccccc1N(CC(=O)NC1CCCCC1)C(=O)CCCC(=O)Nc1ccccn1 | -3.56%
36 | COCCn1nnnc1C(c1cc2ccc(OC)cc2[nH]c1=O)N1CCc2ccccc2C1 (centres undefined) | 5.71%
37 | Cc1cc(/C=C(/C#N)C(=O)Nc2ccc(Cl)cc2)c(C)n1-c1cccnc1 | -4.94%
38 | Cc1occc1C(=O)N1CCCc2ccccc21 | 7.03%
39 | O=C(CSc1nnc(SCc2ccc(Cl)cc2)s1)N/N=C/c1ccccc1Cl | -7.13%
40 | Cc1ccc(C(C(=O)NC2CCCC2)N(Cc2ccco2)C(=O)CCC(=O)Nc2ccccn2)cc1 (centres undefined) | -4.24%

Row | SMILES | inhibition
41 | C[N+](C)(C)CCOP(=O)([O-])OC[C@H](O)CO | 0.46%
42 | C=CS(=O)c1sc(Cl)c(N2CCOCC2)c1[N+](=O)[O-] (centres undefined) | 17.3% (active)
43 | O=C(CSCc1ccccc1)N1CCc2ccccc21 | -3.54%
44 | COC(=O)Cc1ccc(NC(=S)NCc2ccco2)cc1 | -2.67%
45 | O=C(NCc1cccs1)C(=O)NCC1OCCCN1S(=O)(=O)c1ccc(F)cc1 (centres undefined) | -5.51%
46 | C=CCN(CC=C)CCOc1ccccc1[N+](=O)[O-] | -6.95%
47 | CC(=O)NC1=NN(C(C)=O)C(C)(CCS(=O)(=O)c2ccc(Cl)c(Cl)c2)S1 (centres undefined) | -8.22%
48 | COC(=O)c1ccc(C2C3=C(Nc4nnnn42)c2ccccc2OC3)cc1 (centres undefined) | -9.06%
49 | C/C(=N/Nc1nc(-c2ccccc2)c(CC(=O)O)s1)c1ccccc1 | 17% (active)
50 | CC(C)Oc1ccc(CCC(=O)NNC(=S)NCc2ccccc2)cc1 | -2.85%
51 | O=C(O)c1ccccc1-c1ccccc1C(=O)Nc1nccs1 | -2.01%
52 | COc1ccc(CCNC(=O)C(=O)Nc2ccc3nc4n(c(=O)c3c2)CCCCC4)cc1OC | 6.2%
53 | Cc1cccc(-c2nc3c(c(SCC(=O)N4CCOCC4)n2)CCCC3)c1 | 11.1%
54 | Cc1cccc(C)c1Nc1c(-c2ccccc2O)nc2ncccn12 | 4.64%
55 | COc1ccc(C(C[N+](=O)[O-])n2nc(C)cc2C)cc1 (centres undefined) | -13.8%
56 | COc1ccc(CCC(=O)OCC(=O)Nc2ccc(C)c(S(=O)(=O)N(C)C)c2)cc1 | -1.71%
57 | C#CCOCCOCCOCCNc1nc(N2CCN(C(=O)[C@H](C(C)C)n3cc(CCO)nn3)CC2)nc(N2CCN(C(=O)[C@H](C(C)C)n3cc(CCO)nn3)CC2)n1 | -3.79%
58 | Brc1ccc(-c2n(-c3ccccn3)c3ccccc3[n+]2-c2ccccn2)cc1 | 0.06%
59 | Cc1ccccc1C(=O)Nc1ccc(N2CCCCCC2)cc1 | -6.04%
